# From PubChem
# aSyn 5UTR inh: 5' untranslated region of α-synuclein, MLPCN primary screen; alpha-synuclein 5'UTR reporter, inhibitor activity; inhibition, % (tested at 7.5 µM); 300,000 tested, 0.82% active; AID 1813; in the data active = inhibition above about 60%;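 also: H4 neuroglioblastoma cells stably carrying SNCA 5'UTR luciferase fusion; 0% = DMSO wells and 100% = positive control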
# 697 NFkB inh: inhibitors of the PMA/ionomycin-induced NF-kB reporter in 697 B cells. 697 B-cell NF-kB luciferase reporter, 16 h. inhibition, % at 4 µM. 330,000 tested, 0.33% active. AID 435022; in the data active = inhibition above about 35%
# Jurkat NFkB inh: inhibitors of the PMA/ionomycin-induced NF-kB reporter in Jurkat cells. PMA/ionomycin-induced NF-kB luciferase reporter, luminescence. inhibition, % at 4 µM. 330,000 tested, 0.53% active; in the data active = inhibition above about 50%
# APP 5UTR inh: APP translation inhibition. inhibition, % at 2 µM. 190,000 tested, 0.82% active. SH-SY5Y APP 5'UTR-luciferase reporter, luminescence;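 active = inhibition above a set limit, derived from the sample mean plus 3 SD, cut at about 45% in these data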
# Hep lipid drop: modulators of hepatic lipid droplet formation. inhibition, % at 6.5 µM. 240,000 tested, 0.4% active. AID 1656. AML12 mouse hepatocytes, oleate lipid droplets, BODIPY imaging;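 active = lipid droplet intensity inhibited by at least 50%, with more than 500 cells counted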
#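 Material: mouse AML12 hepatocyte cell line, fixed after treatment; Timing: compound with oleate, overnight; Technique: high-content imaging of BODIPY-stained droplets and DAPI nuclei; Probe or stimulus: oleate, 100 µM final; Dosing: compound at 6.5 µM only.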
# TAG inh: triacylglycerol accumulation inhibition; H9c2 cells, Nile Red lipid (TAG) fluorescence; cells loaded with 200 µM oleic acid; inhibition, % at 12.5 µM; 230,000 tested, 0.66% active;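 active = pattern-corrected inhibition of lipid staining of at least 50% with the nuclear-stain viability signal not falling by more than 50%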;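 also: 0% = DMSO wells and 100% = triacsin C control wells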
# 697 NFkB conf: lowers PMA/ionomycin-induced NF-kB signal in 697 B cells. inhibition, % at 4 µM. AID 449746. shares compounds with 697 NFkB inh. 697 B-cell NF-kB luciferase, 16 h. 2,000 tested, 35% active; in the data active = inhibition mostly above about 28%, no sharp cut-off; inactive = mostly below about 22%
# TAG conf: triacylglycerol accumulation inhibition, confirmation; shares compounds with TAG inh; H9c2 lipid accumulation, Nile Red fluorescence; cells loaded with 200 µM oleic acid; inhibition, % at 12.5 µM; 990 tested, 71% active;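 active = mean inhibition across replicates of 40% or more; inactive = mean inhibition below 40%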;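 also: plate controls were DMSO only wells for no effect and Triacsin C treated wells for full effect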
# Starred values were filed as active, the others as inactive; i = inactive; / = no result shown; ! = repeats disagree. Compounds with a hit are over-represented: about 1.9% of the library has one in this group of screens.
SMILES,aSyn 5UTR inh,697 NFkB inh,Jurkat NFkB inh,APP 5UTR inh,Hep lipid drop,TAG inh,TAG conf,others
C[C@@H]1CN([C@H](C)CO)C(=O)CCCn2nncc2CO[C@@H]1CN(C)S(=O)(=O)c1ccc(-n2cccn2)cc1,/,/,/,/,/,-2,/,
NC1=C(Cl)C(=O)c2ccc(S(N)(=O)=O)cc2C1=O,/,/,/,/,/,117,/,
COc1cc(-c2ccc3oc(-c4cccc(C)c4)c(C#CC4(O)CCCCC4)c3c2)cc(OC)c1OC,/,8,9,/,/,51*,53*,
O=C(Cc1coc2ccc3ccccc3c12)Nc1nnc(C2CC2)s1,21,i,-36,-12,/,10,/,697 NFkB conf=-414
CCn1ccnc1CN(C)C(=O)c1cc(COc2ccc(OC)c3ccccc23)on1,11,-13,-19,/,-10,7,/,
Cc1ccc(CN(C(=O)c2csnn2)C(C(=O)NC2CCCC2)c2ccc(C)o2)cc1 (stereo unspecified),-1,7,6,-13,-11,51*,42*,
CCN(CC)S(=O)(=O)c1ccc(N2CCOCC2)c(NC(=O)c2[nH]c(C)c(C(C)=O)c2C)c1,/,48*,-2,/,/,69*,75*,697 NFkB conf=46*
CCCCCc1cc(=O)oc2c(C(CCN(CC)CC)c3cc(OC)c(OC)c(OC)c3)c(OC)cc(OC)c12 (stereo unspecified),17,7,25,/,23,114*,97*,
COc1ccc(OC)c(S(=O)(=O)N2CCCC(C(=O)NC3CC3)C2)c1 (stereo unspecified),/,/,/,/,/,1,/,
CCOc1ccc(NC(=O)c2ccc(NC(=O)CSc3nc4ccccc4c(=O)[nH]3)cc2)cc1,37,18,1,13,2,61*,63*,
COc1ccc(CNC(=O)c2ccc(N3CCC4(CC3)CC(c3ccc(Cl)cc3)=NO4)c(NC(=O)Cc3ccc(F)cc3)c2)cc1,/,4,-2,/,/,60*,44*,
C/C(=N\Nc1nncc2ccccc12)c1ccc(O)cc1,-4,-298,-133,/,-6,/,/,697 NFkB conf=-154
c1ccc(CNc2ccc3ccccc3n2)nc1,-47,-265,-130,-162,/,/,/,697 NFkB conf=-194
Cc1cc(C)c2nc(N3CCC(C(=O)NCCCN4CCCCC4)CC3)sc2c1,-33,-11,-8,1,30,60*,33,
COc1ccc(-c2cc(C(F)F)n3ncc(C(=O)Nc4cccc(S(=O)(=O)N5CCOCC5)c4)c3n2)cc1,11,-16,11,-5,-3,58*,50*,
COC(=O)[C@]1(Cc2ccccc2)N[C@H](c2ccc(-c3cccc(Cl)c3)c(OC)c2)[C@@H]2C(=O)N(C)C(=O)[C@@H]21,/,/,/,/,/,55*,45*,
COc1cc(NC(=O)c2nccnc2N)cc(C(=O)Nc2cccc(C(F)(F)F)c2)c1,-6,-3,-13,/,-5,61*!,35,
Cc1cc(NCc2ccccc2)n2ncc(-c3ccccc3)c2n1,-72,i,-135,/,-122,/,/,697 NFkB conf=-397
Cc1cc(C(=O)NN=C2CCCC2)c2ccccc2n1,-5,-17,-30,/,/,2,/,
Cc1oc2c(cc(NS(=O)(=O)c3ccc(F)cc3)c3ccccc32)c1C(=O)O,10,-35,-3,/,-14,/,/,
CCOc1ccccc1N1CCN(C(=O)/C=C/c2cccc([N+](=O)[O-])c2)CC1,25,-1,22,-28,29,/,/,
CCN(CC(=O)NCc1cccs1)C(=O)c1cccc(S(=O)(=O)N(CC)c2ccccc2)c1,/,/,/,/,/,18,/,
Cc1ccc2c(=O)n3c(nc2c1)C(Cc1ccc(O)cc1)NC(=O)c1cc2ccccc2cc1-3 (stereo unspecified),/,/,/,/,/,53*,67*,
O=C1NC(Cc2ccc(O)cc2)c2nc3ccc(Cl)cc3c(=O)n2-c2cc3ccccc3cc21 (stereo unspecified),/,/,/,/,/,64*,60*,
O=C(Nc1cccc(Oc2ccc3c(c2)C(=O)NC3=O)c1)c1cccs1,-6,39*,17,22,1,-14,/,697 NFkB conf=14*
COC(=O)c1ccc(Cn2nc(-c3cc(C)ccc3C)ccc2=O)cc1,7,-10,29,/,-7,/,/,
